The record followed here is ChEMBL document CHEMBL1123598, “Inactivation of thymidylate synthase at an alternate high-affinity binding site” (J Med Chem, 1987).

The target of the assay is T1, Thymidylate synthase (Lactobacillus casei) (UniProt P00469).
T1 sequence (whole entry): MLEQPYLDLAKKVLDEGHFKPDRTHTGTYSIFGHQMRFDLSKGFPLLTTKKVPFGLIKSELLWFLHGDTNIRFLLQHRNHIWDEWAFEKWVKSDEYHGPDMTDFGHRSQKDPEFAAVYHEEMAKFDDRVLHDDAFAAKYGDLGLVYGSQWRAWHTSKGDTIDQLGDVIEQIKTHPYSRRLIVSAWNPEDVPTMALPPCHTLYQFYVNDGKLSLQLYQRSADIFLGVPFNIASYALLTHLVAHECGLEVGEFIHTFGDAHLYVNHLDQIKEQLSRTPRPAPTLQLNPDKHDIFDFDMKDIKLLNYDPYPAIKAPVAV
Briefly: Kinetic constant for the inactivation of Lactobacillus casei thymidylate synthase was determined at the concentration of 60 uM in the absence of substrate. The note with it: Lacticaseibacillus casei. Summed up: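 Enzyme (sp act. 3.2 μM mg⁻¹ min⁻¹) incubated with inhibitor in 0.1 M phosphate buffer, pH 6.8, 30 °C, with no substrate or with substrate at the stated concentration. Aliquots were withdrawn at intervals and residual activity was measured with 50 μM substrate in a 60-s assay. k_obsd was taken from activity loss; k2 and Ka came from the double-reciprocal plot of 1/k_obsd vs 1/[inhibitor].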

Consider `CC1=CC(=O)c2ccccc2C1=O`, for which the k was 5 se-1.
